Test results: article PMC9804109 (Current Research in Pharmacology and Drug Discovery, 2022)

Legend:
[1] = test system: melanoma cells; conditions: ref Le Gal et al., 2015; cited from earlier work
[2] = test system: V79 lung fibroblasts; conditions: ref Grosicka-Maciąg et al., 2011; cited from earlier work
[3] = test system: trypsin; conditions: previous HPLC conditions; ref Akhmadishina et al., 2018; cited from earlier work
[4] = test system: LN-229 cells; assay: MitoSOX flow cytometry of mitochondrial ROS, LN-229; type: cell-based, human; conditions: cytochrome c reductase inhibitor as control
Method in brief: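 Cells trypsinised, washed and suspended in HBSS at 1 × 10^6 cells/mL, then exposed to test compound (0.2 or 1 mM) in HBSS for 2 h. Stained with 5 μM MitoSOX for 20 min at 37 °C and read by flow cytometry in the red channel. Antimycin A served as the ROS-promoting control. Mean channel fluorescence ± SEM, n = 3; two-way ANOVA with Bonferroni post-test vs untreated.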

Compound: Cc1c(C)c2c(c(C)c1O)CCC(C)(C(=O)O)O2 (centres unmarked) [Trolox]
- elevation of GSH/GSSG ratio [1]: ca. 2.5 times

Compound: CC(=O)N[C@@H](CS)C(=O)O [N-acetylcysteine (NAC), N-acetylcysteine]
- elevation of GSH/GSSG ratio [1]: ~3.8 times
- increase of both GSH and GSSG levels [2]: up to 2 times

Compound: YRFK-NH2
- half-time of cleavage by trypsin [3]: 6 h

Compound: CCCCCC[C@H]1C(=O)O[C@H](C)[C@H](NC(=O)c2cccc(NC=O)c2O)C(=O)O[C@@H](C)[C@@H]1OC(=O)CC(C)C [antimycin A]
- effect on mitochondrial ROS (MitoSOX) [4]: lack of ROS-promoting effect
